Laboratory results taken from paper PMC6218153 (Journal of Alzheimer's Disease Reports, 2018).
Marks after values point to notes of the source that are not given here. Where no end group is shown, it is not given here.

Assay: PK study in plasma and CSF after single IV, SC or IN dose
Assay type: in vivo, rat
Method in brief: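 Cannulated rats (jugular vein, intracisternal; n = 6/route) received a single dose in PBS: IV or SC ~11 mg/kg over 1 min, or IN ~5.5 mg/kg, 10 μL per nostril at 6-min intervals over 18 min. K2EDTA plasma was taken pre-dose to 165 min and CSF pre-dose to 150/180 min. LC/MS/MS (ESI+, 1007.55 > 876.35) with noncompartmental PK; CL = Dose/AUC. CSF ratio = dose-normalised CSF AUC relative to IV.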

## DEEEDEEL [P8, DEEEDEEL]
IN 5.5 mg/kg single dose, 5 min, Rat 1
  P8 concentration in plasma: 137 ng/mL
IN 5.5 mg/kg single dose, 5 min, Rat 2
  P8 concentration in plasma: 262 ng/mL
IN 5.5 mg/kg single dose, 5 min, Rat 3
  P8 concentration in plasma: 191 ng/mL
IN 5.5 mg/kg single dose, 10 min, Rat 2
  P8 concentration in CSF: 3.09 ng/mL
IN 5.5 mg/kg single dose, 10 min, Rat 3
  P8 concentration in CSF: 32.8 ng/mL
IN 5.5 mg/kg single dose, 15 min, Rat 1
  P8 concentration in plasma: 102 ng/mL
IN 5.5 mg/kg single dose, 15 min, Rat 2
  P8 concentration in plasma: 234 ng/mL
IN 5.5 mg/kg single dose, 15 min, Rat 3
  P8 concentration in plasma: 150 ng/mL
IN 5.5 mg/kg single dose, 25 min, Rat 1
  P8 concentration in plasma: 60.8 ng/mL
IN 5.5 mg/kg single dose, 25 min, Rat 2
  P8 concentration in plasma: 123^b ng/mL
IN 5.5 mg/kg single dose, 25 min, Rat 3
  P8 concentration in plasma: 90.6 ng/mL
IN 5.5 mg/kg single dose, 30 min, Rat 2
  P8 concentration in CSF: 1.03 ng/mL
IN 5.5 mg/kg single dose, 30 min, Rat 3
  P8 concentration in CSF: 1.95 ng/mL
IN 5.5 mg/kg single dose, 35 min, Rat 1
  P8 concentration in plasma: 53.7 ng/mL
IN 5.5 mg/kg single dose, 35 min, Rat 2
  P8 concentration in plasma: 85.9 ng/mL
IN 5.5 mg/kg single dose, 35 min, Rat 3
  P8 concentration in plasma: 66.0 ng/mL
IN 5.5 mg/kg single dose, 50 min, Rat 1
  P8 concentration in plasma: 66.1 ng/mL
IN 5.5 mg/kg single dose, 50 min, Rat 2
  P8 concentration in plasma: 67.7 ng/mL
IN 5.5 mg/kg single dose, 50 min, Rat 3
  P8 concentration in plasma: 45.1 ng/mL
IN 5.5 mg/kg single dose, 60 min, Rat 1
  P8 concentration in CSF: 1.18 ng/mL
IN 5.5 mg/kg single dose, 60 min, Rat 2
  P8 concentration in CSF: 0.632 ng/mL
IN 5.5 mg/kg single dose, 60 min, Rat 3
  P8 concentration in CSF: 1.28 ng/mL
IN 5.5 mg/kg single dose, 70 min, Rat 1
  P8 concentration in plasma: 37.6 ng/mL
IN 5.5 mg/kg single dose, 70 min, Rat 2
  P8 concentration in plasma: 55.3 ng/mL
IN 5.5 mg/kg single dose, 70 min, Rat 3
  P8 concentration in plasma: 32.1 ng/mL
IN 5.5 mg/kg single dose, 90 min, Rat 1
  P8 concentration in plasma: 32.2 ng/mL
IN 5.5 mg/kg single dose, 90 min, Rat 2
  P8 concentration in plasma: 42.8 ng/mL
IN 5.5 mg/kg single dose, 90 min, Rat 3
  P8 concentration in plasma: 20.7 ng/mL
IN 5.5 mg/kg single dose, 100 min, Rat 1
  P8 concentration in CSF: 0.537 ng/mL
IN 5.5 mg/kg single dose, 100 min, Rat 2
  P8 concentration in CSF: 2.39 ng/mL
IN 5.5 mg/kg single dose, 100 min, Rat 3
  P8 concentration in CSF: 0.532 ng/mL
IN 5.5 mg/kg single dose, 110 min, Rat 1
  P8 concentration in plasma: 26.0 ng/mL
IN 5.5 mg/kg single dose, 110 min, Rat 2
  P8 concentration in plasma: 27.0 ng/mL
IN 5.5 mg/kg single dose, 110 min, Rat 3
  P8 concentration in plasma: 13.9 ng/mL
IN 5.5 mg/kg single dose, 130 min, Rat 1
  P8 concentration in plasma: 33.2 ng/mL
IN 5.5 mg/kg single dose, 130 min, Rat 2
  P8 concentration in plasma: 15.0 ng/mL
IN 5.5 mg/kg single dose, 130 min, Rat 3
  P8 concentration in plasma: 14.3 ng/mL
IN 5.5 mg/kg single dose, 150 min, Rat 1
  P8 concentration in CSF: 0.581 ng/mL
IN 5.5 mg/kg single dose, 150 min, Rat 3
  P8 concentration in CSF: 1.16 ng/mL
IN 5.5 mg/kg single dose, 165 min, Rat 1
  P8 concentration in plasma: 32.7 ng/mL
IN 5.5 mg/kg single dose, 165 min, Rat 2
  P8 concentration in plasma: 14.9 ng/mL
IN 5.5 mg/kg single dose, 165 min, Rat 3
  P8 concentration in plasma: 17.1 ng/mL
IV 11.0 mg/kg single dose, 5 min, Rat 1
  P8 concentration in plasma: 102,000 ng/mL
IV 11.0 mg/kg single dose, 5 min, Rat 2
  P8 concentration in plasma: 45,300 ng/mL
IV 11.0 mg/kg single dose, 5 min, Rat 3
  P8 concentration in plasma: 43,600 ng/mL
IV 11.0 mg/kg single dose, 10 min, Rat 2
  P8 concentration in CSF: 50.1^c ng/mL
IV 11.0 mg/kg single dose, 10 min, Rat 3
  P8 concentration in CSF: 85.7^c ng/mL
IV 11.0 mg/kg single dose, 15 min, Rat 2
  P8 concentration in plasma: 12,600 ng/mL
IV 11.0 mg/kg single dose, 15 min, Rat 3
  P8 concentration in plasma: 8,460 ng/mL
IV 11.0 mg/kg single dose, 25 min, Rat 1
  P8 concentration in plasma: 4,250 ng/mL
IV 11.0 mg/kg single dose, 25 min, Rat 2
  P8 concentration in plasma: 5,650 ng/mL
IV 11.0 mg/kg single dose, 25 min, Rat 3
  P8 concentration in plasma: 3,230 ng/mL
IV 11.0 mg/kg single dose, 30 min, Rat 1
  P8 concentration in CSF: 42.5 ng/mL
IV 11.0 mg/kg single dose, 30 min, Rat 2
  P8 concentration in CSF: 48.2^c ng/mL
IV 11.0 mg/kg single dose, 30 min, Rat 3
  P8 concentration in CSF: 39.3 ng/mL
IV 11.0 mg/kg single dose, 35 min, Rat 1
  P8 concentration in plasma: 2,160 ng/mL
IV 11.0 mg/kg single dose, 35 min, Rat 2
  P8 concentration in plasma: 2,710 ng/mL
IV 11.0 mg/kg single dose, 35 min, Rat 3
  P8 concentration in plasma: 1,770 ng/mL
IV 11.0 mg/kg single dose, 50 min, Rat 1
  P8 concentration in plasma: 878 ng/mL
IV 11.0 mg/kg single dose, 50 min, Rat 2
  P8 concentration in plasma: 1,190 ng/mL
IV 11.0 mg/kg single dose, 50 min, Rat 3
  P8 concentration in plasma: 713 ng/mL
IV 11.0 mg/kg single dose, 60 min, Rat 1
  P8 concentration in CSF: 22.8 ng/mL
IV 11.0 mg/kg single dose, 60 min, Rat 2
  P8 concentration in CSF: 17.8 ng/mL
IV 11.0 mg/kg single dose, 60 min, Rat 3
  P8 concentration in CSF: 16.9 ng/mL
IV 11.0 mg/kg single dose, 70 min, Rat 1
  P8 concentration in plasma: 392 ng/mL
IV 11.0 mg/kg single dose, 70 min, Rat 2
  P8 concentration in plasma: 313 ng/mL
IV 11.0 mg/kg single dose, 70 min, Rat 3
  P8 concentration in plasma: 199 ng/mL
IV 11.0 mg/kg single dose, 100 min, Rat 1
  P8 concentration in CSF: 10.7 ng/mL
IV 11.0 mg/kg single dose, 100 min, Rat 2
  P8 concentration in CSF: 8.69 ng/mL
IV 11.0 mg/kg single dose, 100 min, Rat 3
  P8 concentration in CSF: 4.08 ng/mL
IV 11.0 mg/kg single dose, 110 min, Rat 1
  P8 concentration in plasma: 93.1 ng/mL
IV 11.0 mg/kg single dose, 110 min, Rat 2
  P8 concentration in plasma: 36.4 ng/mL
IV 11.0 mg/kg single dose, 110 min, Rat 3
  P8 concentration in plasma: 39.8 ng/mL
